Columns and labels:
[1] = biological target: Platelet-activating factor acetylhydrolase 2, cytoplasmic (Mus musculus) (UniProt Q8VDG7); assay: pPAFAH anti-target inhibition in intact cells, late-stage follow-up, selectivity assay for PAFAH2 inhibitor project, fluorescence, gel-based ABPP, murine mast cells, in situ (AID 504531); conditions: gel-based ABPP FP-Rh, PAFAH2, at 0.01 µM, stronger effect = higher value
Outline: (§1)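 technique = SDS-PAGE with in-gel fluorescence scanning, band integrated optical density | system = murine mast cells treated in situ, then soluble lysate fraction | timing = cells 4 h 37 °C, probe 30 min 25 °C | compound dosing = one dose, 10 nM | medium = FCS-supplemented medium | benchmarks = high control DMSO-only treated cells, low control blank-gel background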

[2] = biological target: Platelet-activating factor acetylhydrolase (Mus musculus) (UniProt Q60963); assay: as above; conditions: gel-based ABPP FP-Rh, pPAFAH, at 0.01 µM, stronger effect = higher value
Outline: as §1

Platelet-activating factor acetylhydrolase 2, cytoplasmic (Mus musculus), sequence (Q8VDG7 whole entry, looked up): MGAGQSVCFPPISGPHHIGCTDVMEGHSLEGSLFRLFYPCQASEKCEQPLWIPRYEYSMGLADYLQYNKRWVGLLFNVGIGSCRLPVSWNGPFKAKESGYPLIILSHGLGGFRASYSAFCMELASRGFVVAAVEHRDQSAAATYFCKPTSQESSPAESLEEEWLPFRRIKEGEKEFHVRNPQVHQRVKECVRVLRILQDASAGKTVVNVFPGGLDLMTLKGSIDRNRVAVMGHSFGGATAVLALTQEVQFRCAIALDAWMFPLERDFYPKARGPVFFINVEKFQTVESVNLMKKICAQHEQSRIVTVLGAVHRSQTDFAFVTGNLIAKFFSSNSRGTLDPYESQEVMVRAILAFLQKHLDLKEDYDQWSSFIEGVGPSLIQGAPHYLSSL
Platelet-activating factor acetylhydrolase (Mus musculus), sequence (Q60963 whole entry, looked up): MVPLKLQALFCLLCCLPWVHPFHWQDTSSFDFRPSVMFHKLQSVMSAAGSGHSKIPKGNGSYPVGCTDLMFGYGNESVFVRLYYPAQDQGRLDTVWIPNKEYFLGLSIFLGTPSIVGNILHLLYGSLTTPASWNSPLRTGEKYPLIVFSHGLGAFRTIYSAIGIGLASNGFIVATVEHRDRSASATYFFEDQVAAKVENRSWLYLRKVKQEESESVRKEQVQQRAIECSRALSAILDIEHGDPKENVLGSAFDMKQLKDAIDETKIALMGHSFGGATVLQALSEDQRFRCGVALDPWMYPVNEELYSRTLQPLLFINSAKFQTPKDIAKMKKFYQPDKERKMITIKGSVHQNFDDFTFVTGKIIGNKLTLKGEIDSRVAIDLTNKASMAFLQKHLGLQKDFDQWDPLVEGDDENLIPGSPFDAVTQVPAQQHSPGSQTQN

inhibition [1]: 100% | inhibition [2]: 0%
Compound: O=C(N1CCCC1)n1ncc(-c2ccc(-c3ccccc3)cc2)n1

Reference: PubChem BioAssay AID504531 (The Scripps Research Institute Molecular Screening Center, 2011)
